Bioassay records from PubChem BioAssay.
Sampled rows, rich in hits. Any-hit rate of the full collection: about 3.5%.
ABCB1 block = ABCB1 efflux pump inhibitors, primary screen, cell-based, multiplex, flow cytometry, ABCG2 counter-screen. ATP-dependent translocase ABCB1 (Homo sapiens), P08183. CCRF-Adr cells, JC-1 efflux. inhibition, % at 6.6 µM. hit rate 0.067% among 190,000; in the data active = inhibition above about 40%;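 also: higher value means more JC-1 retained so stronger ABCB1 efflux block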
MEKK2wt PB1 HTS = modulators of MEK5 binding to wildtype MEKK2, primary screen, biochemical, multiplex bead flow cytometry, Alexa488-MEK5; Mitogen-activated protein kinase kinase kinase 2 (Homo sapiens), Q9Y2U5; Alexa488-MEK5 binding to MEKK2 WT; actives lie on both sides; binding response (% of control), % at 10 µM; hit rate 1.1% among 290,000; in the data active = binding response below about 67% or above about 130%
ABCG2 inh = ABCG2 efflux pump inhibitors, primary screen, multiplex with ABCB1, IgMXP3 cells, flow cytometry; AID 1325, 2008; inhibition, % at 6.6 µM; JC-1 efflux; Broad substrate specificity ATP-binding cassette transporter ABCG2 (Homo sapiens), Q9UNQ0; hit rate 0.1% among 190,000;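 active = inhibition above 80%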
Target sequence (Q9UNQ0 whole entry, looked up): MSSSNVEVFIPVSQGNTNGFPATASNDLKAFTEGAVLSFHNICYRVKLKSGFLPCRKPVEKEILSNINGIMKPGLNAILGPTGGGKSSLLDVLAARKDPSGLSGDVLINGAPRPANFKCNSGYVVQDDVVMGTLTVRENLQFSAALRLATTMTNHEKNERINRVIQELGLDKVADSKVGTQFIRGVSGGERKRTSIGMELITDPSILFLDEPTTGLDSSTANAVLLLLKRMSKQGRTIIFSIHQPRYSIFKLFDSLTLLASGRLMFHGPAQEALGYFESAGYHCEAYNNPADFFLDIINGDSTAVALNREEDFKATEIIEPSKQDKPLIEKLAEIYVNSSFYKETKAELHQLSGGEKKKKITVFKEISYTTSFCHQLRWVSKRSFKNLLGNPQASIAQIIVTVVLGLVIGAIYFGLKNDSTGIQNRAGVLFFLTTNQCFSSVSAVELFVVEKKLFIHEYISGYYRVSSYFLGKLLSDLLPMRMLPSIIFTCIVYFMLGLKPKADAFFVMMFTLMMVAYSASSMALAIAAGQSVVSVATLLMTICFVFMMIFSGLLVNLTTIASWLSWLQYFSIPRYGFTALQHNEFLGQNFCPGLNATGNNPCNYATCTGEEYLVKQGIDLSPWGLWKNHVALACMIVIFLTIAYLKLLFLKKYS
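Incubation: cells with compound and JC-1, 10 min at 25 °C, rotating, no wash / Test system: IgMXP3 (ABCG2) plus far-red-tagged CCRF-Adr (ABCB1) cells / Compound dosing: one concentration, 6.6 µM final / Also added: JC-1 fluorescent substrate / Evaluation: efflux inhibition in percent versus controls / Detection: flow cytometry, 530 nm JC-1 signal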
MEKK3 PB1 HTS = modulators of MEKK3-MEK5 PB1 binding, primary screen, biochemical, wildtype MEKK3, multiplex bead flow cytometry, Alexa488-MEK5 | Mitogen-activated protein kinase kinase kinase 3 (Homo sapiens), Q99759 | bead-based flow cytometry, Alexa488-MEK5 binding to MEKK3; actives lie on both sides; 0 = blocked by unlabeled MEK5, 100 = vehicle | binding response (% of control), % at 10 µM | hit rate 1.4% among 290,000 | AID 1529, 2009;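 active = binding response more than 3 SD above or below the average of its plate-row segment, actives on both sides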;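 also: Alexa488 bead fluorescence after subtracting the streptavidin-only scavenger bead signal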
MEKK2mut PB1 HTS = MEK5 binding signal on mutant MEKK2 PB1, primary screen, biochemical, multiplex bead flow cytometry, Alexa488-MEK5; Alexa488-MEK5 binding to MEKK2 mutant; hit rate 0.35% among 290,000; percent response, % at 10 µM; in the data active = percent response above about 24%, passing the limit was not always enough
WT yeast gro inh = growth inhibition of WT strain, primary screen, mitochondrial fusion inhibitor project, WT and mutant strains, chemical genetic | mitochondrial fusion phenotypic screen | inhibition, % at 10 µM | hit rate 2.1% among 190,000; in the data active = inhibition above about 58%; tested in S. cerevisiae
MEKK2wt confirm = modulators of MEK5 binding to wildtype MEKK2, confirmation, biochemical, single concentration, multiplex bead flow cytometry | shares compounds with MEKK3 PB1 HTS | Alexa488-MEK5 binding to MEKK2 WT; actives lie on both sides | binding response (% of control), % at 10 µM | hit rate 2.4% among 5,900 | AID 1892, 2009; in the data active = binding response below about 16% or above about 210%; inactive = in between
MEKK2mut-MEK5 = mutant MEKK2 PB1-MEK5 binding signal retest – biochemical, single concentration, multiplex bead flow cytometry, confirmation | shares compounds with MEKK3 PB1 HTS | Alexa488-MEK5 binding to MEKK2 mutant | percent response, % at 10 µM | hit rate 2% among 5,900 | AID 1893, 2009; in the data active = percent response mostly above about 71%, no sharp cut-off; inactive = mostly below about 38%;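 also: higher means compound restores mutant binding toward wildtype level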
MEKK3 confirm = MEKK3 wild-type PB1 binding to MEK5, inhibitors, confirmation, biochemical, bead multiplex flow cytometry, single concentration, wildtype; shares compounds with MEKK3 PB1 HTS; Alexa488-MEK5 binding to MEKK3; active compounds read low; binding response (% of control), % at 10 µM; hit rate 1.8% among 5,900; AID 1894, 2009;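 active = binding response below 72% of control, or above a set upper limit, though filed actives all read lower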;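 also: lower values mean stronger disruption of MEK5 binding to MEKK3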
Hits are given with their value; 0 = inactive; - = no result shown; ! = not confirmed by another sample; [ ] = dose if it differs, or a comment.

SMILES	ABCB1 block	MEKK2wt PB1 HTS	ABCG2 inh	MEKK3 PB1 HTS	MEKK2mut PB1 HTS	WT yeast gro inh	MEKK2wt confirm	MEKK2mut-MEK5	MEKK3 confirm
COc1cc(NC(=O)CN(C)Cc2cccc(F)c2)c(C)cc1[N+](=O)[O-]	0	0	0	128.0	0	0	0	0	0
COc1ccc(-c2nnc(-c3ccc(N(C)C)cc3)o2)cc1	0	0	0	0	0	0	-	-	-
Cc1ccc(-c2c(C(=O)N/N=C/c3ccoc3)nnn2-c2nonc2N)cc1	-	0	-	0	0	-	-	-	-
Cc1ccc(S(=O)(=O)NC(Cc2ccccc2)C(=O)O)cc1 (stereo not drawn)	0	-3.0[inhibitor]	0	1.0[inhibitor]	0	0	0	0	0
CCNc1nc(NCC)n2c(SC(C(=O)Nc3cc(C)ccc3OC)c3ccccc3)nnc2n1 (stereo not drawn)	0	0	0	0	0	0	-	-	-
O=C(NC(=S)NC1CCCc2ccccc21)c1ccc(F)cc1 (stereo not drawn)	-	0	-	0	0	-	-	-	-
O=C(NCC1CCCO1)C(=O)N/N=C/c1cccc(Cl)c1 (stereo not drawn)	-	0	-	0	0	-	-	-	-
Cc1ccc(C(=O)NCC(=O)OC(C)C(=O)Nc2ccc(N(C)C)cc2)s1 (stereo not drawn)	0	0	0	49[inhibitor]	0	0	0	0	0
COC(=O)c1cc(C#N)c(OC(C)C)nc1C	0	0	0	142.0	0	0	0	0	0
Clc1ccc2c(c1)CCc1cccnc1C2=C1CCNCC1	-	144!	-	0	0	0	0	0	0
CC#CCN1c2ccccc2[C@]23C[C@@H](C(=O)OC)N(C(=O)c4ccco4)C2=NC(C(=O)OC)=C(C(=O)OC)[C@H]13	-	151	-	0	0	-	0	0	0
C#CCOCCOCCOCCNc1nc(N2CCN(C(=O)[C@H](CCCCN)n3cc([C@@H](N)CO)nn3)CC2)nc(N2CCN(C(=O)[C@H](Cc3cc4ccccc4[nH]3)n3cc([C@@H](N)Cc4ccc(O)cc4)nn3)CC2)n1	0	190.0	0	0	56.0	0	0	0	0
Cc1cccc(S(=O)(=O)NC(Cc2c[nH]c3ccccc23)C(=O)O)c1 (stereo not drawn)	0	0	0	131	0	0	0	0	0
O=C(Nc1cccc(Cl)c1Cl)C1CCN(C(=O)c2cccs2)CC1	-	0	-	0	0	-	-	-	-
COC(=O)CN1C(=O)N/C(=C/c2ccccc2OC)C1=O	0	0	0	131	0	0	0	0	0
NS(=O)(=O)c1ccc(NC2=CC(=O)C(=O)c3ccccc32)cc1	-	0	-	0	0	-	-	-	-
COc1cccc(NC(=O)CN(C)CC(=O)Nc2ccc(C)c([N+](=O)[O-])c2)c1	-	0	-	0	0	-	-	-	-
COCCCNC(=O)CN(CCc1ccccc1)S(=O)(=O)c1ccccc1	0	0	0	0	0	0	-	-	-
CC1(c2ccc3ccccc3c2)NC(=O)N(CC(=O)N2CCN(c3ccccc3O)CC2)C1=O (stereo not drawn)	-	0	-	0	0	-	-	-	-
